Test results reported in paper PMC3817951 (Journal of immunology (Baltimore, Md. : 1950), 2013).
Where “and” joins values, the source holds several entries; their conditions need not be identical. Equal entries are not always repeated. Entries after “also recorded” stand apart in the source; their conditions may differ. Where two headings read alike, the source gives them in different places.

Tests used:
[1] = system: murine iNKT hybridoma N38-2C12 (Vα14Vβ8.2b); experiment: In vitro stimulation of iNKT hybridoma 2C12 with glycolipid pulsed BMDCs; assay type: cell-based, mouse; details: for IL-2 production (ELISA): BMDCs loaded 100 ng/ml for 20 h, co-culture with 2C12 for 16 hours
Outline: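 Hybridoma kept in cDMEM (DMEM, 10% FCS, glutamine, pen/strep, 2-mercaptoethanol). BMDCs grown 10 days with GM-CSF, pulsed 20 h with 100 ng/ml glycolipid. 5×10^4 hybridoma cells plus 10^5 BMDCs at 37°C. Secreted IL-2 by ELISA at 16 h (n=6). Intracellular IL-2 at 4 h. TCRβ by flow at 24 h with CD45.1 BMDCs, gated CD45.2+CD45.1−7AAD−.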

[2] = system: CD1d; experiment: Cellular assay of stability of the glycolipid-CD1d complex; assay type: cell-based, mouse; details: BMDCs loaded 100 ng/mL 20 hours, wash-off 4h to 48h
Outline: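 BMDCs grown 10 days with GM-CSF, then pulsed 20 h with 100 ng/mL glycolipid and washed. Cells were held in medium for 4–48 h, and released glycolipid was washed off. They were then co-cultured with 2C12 hybridoma (5×10^4 hybridoma:10^5 BMDCs, cDMEM, 37°C). IL-2 in the medium, normalised to the 4 h point, indicates remaining loaded CD1d. Mean ± s.e.m., n=6.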

[3] = system: CD1d; details: compared with CD1d-α-GalCer complexes; cited from earlier work
[4] = system: iNKT cells; assay type: in vivo, C57BL/6 mice; details: for serum IFN-γ levels / serum IL-12 levels: 16 hours after injection of 5 μg glycolipid (i.p.)
Outline: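 C57BL/6 mice aged 5–12 weeks received 5 μg glycolipid i.p. in PBS. Glycolipid solubilised in PBS or vehicle (sucrose/deoxycholate/Tween 20), heated 20 min at 80°C, sonicated 10 min. Serum cytokines measured 16 h after injection. Mean ± s.e.m. of at least sixteen mice, pooled from two independent experiments.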

[5] = system: TCR; experiment: Surface plasmon resonance: TCR binding to mCD1d-glycolipid complexes; parameters: species or system mouse; details: for Kd: SPR, TCR towards glycolipid presented by mCD1d, 25°C, Langmuir 1:1 model
Outline: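 Biotinylated birA-tagged mouse CD1d loaded overnight with 6-fold molar excess glycolipid (DMSO stock 1 mg/ml). 500–600 RU of complex captured on streptavidin chip. TCR injected at 0.0156–2 μM in 10 mM Hepes, 150 mM NaCl, 3 mM EDTA, pH 7.4, for 1.5–3 min. Dissociation 45 min at 25°C. Empty-CD1d reference subtracted, Langmuir 1:1 fit. Three runs, separate TCR preparations.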

[6] = system: spleen DCs (CD11c CD11b double positive); experiment: Co-stimulatory marker expression on spleen DCs; assay type: in vivo, mouse
[7] = system: iNKT cells; assay type: in vivo, C57BL/6 mice; details: for IFN-γ levels (Figure 2 panel b, IL-12 panel): at 16 hours
[8] = system: B16 melanoma cells; experiment: B16 melanoma lung metastasis model; assay type: in vivo, mice; details: 10 000 BMDCs loaded with glycolipid
Outline: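 C57BL/6 mice aged 5–12 weeks. B16 cells grown in advanced RPMI with 10% FCS, glutamine and pen/strep, lifted with cell dissociation buffer and washed twice. 2x10^5 or 4x10^5 cells were injected i.v. into the tail vein within 30 min of harvest. Glycolipid-pulsed BMDCs given i.v. (6x10^4 or 1x10^4). Mice killed at day 14 and lungs removed for scoring.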

[9] = system: human iNKT cells; assay type: cell-based
Outline: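 Sorted, expanded iNKT cells from healthy adult donors. Autologous PBMCs isolated by density centrifugation, incubated overnight with glycolipid (100 ng/ml), washed and irradiated (40 Gy). 5x10^4 iNKT cells cultured with 10^5 PBMCs in RPMI 1640 plus 10% human AB serum, pyruvate, non-essential amino acids and pen/strep. Supernatant cytokines at 24 h by cytometric bead array. Data pooled from two experiments, two donors.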

[10] = 600 000 glycolipid-pulsed BMDCs, at 16 and 24 hours
[11] = 600 000 glycolipid-pulsed BMDCs
[12] = 10 000 pulsed BMDCs, 16 hours, compared to NU-α-GalCer and α-GalCer
[13] = 100 ng/ml loading, 24hrs, compared to α-GalCer

Row | Compound | IL-2 production (ELISA) [1] | serum IFN-γ levels [4] | serum IL-12 levels [4] | Kd [5] | serum IFN-γ levels [7, 10] | IFN-γ levels (Figure 2 panel b, IL-12 panel) [7, 11] | lung nodules / anti-metastatic activity [8] | other results
1 | CCCCCCCCCCCCCCCCCCCCCCCCCC(=O)NC(CC1OC(CO)C(O)C(O)C1O)C(O)C(O)CCCCCCCCCCCCCC (stereo not drawn) [α-C-GalCer] | higher IL-2 levels |  |  |  |  |  |  | TCRβ expression ([1]; 2C12, 24 hours after coculture with glycolipid-pulsed CD45.1 BMDCs): clear TCRb downregulation; stability of glycolipid-CD1d complex (IL-2 normalized to 4 hours after wash off) [2]: much slower decay compared to α-GalCer; half-life in vivo of complex with CD1d [3]: much longer half-life in vivo
2 | CCCCCCCCCCCCCCCCCCCCCCCCCC(=O)N[C@@H](CO[C@H]1O[C@H](CO)[C@H](O)[C@H](O)[C@H]1O)[C@H](O)[C@H](O)CCCCCCCCCCCCCC [α-GalCer, alpha galactosyl ceramide, reference compound] |  | significantly lower | significantly lower | 26 nM and 26.4 nM |  |  |  | CD80 and CD86 expression ([6]; dendritic cell surface): induced upregulation of both CD80 and CD86
3 | CCCCCCCCCCCCCCCCCCCCCCCCCC(=O)N[C@@H](CO[C@H]1O[C@H](CNC(=O)Nc2cccc3ccccc23)[C@H](O)[C@H](O)[C@H]1O)[C@H](O)[C@H](O)CCCCCCCCCCCCCC [NU-α-GalCer, α-GalCer-6″-(1-naphthyl)urea] | higher IL-2 levels; also recorded: significantly differ from α-GalCer | significantly lower; also recorded: comparable or slightly lower |  |  | significantly higher compared to α-GalCer | significantly higher compared to α-GalCer | significantly stronger compared to α-GalCer | 
4 | CCCCCCCCCCCCCCCCCCCCCCCCCC(=O)N[C@@H](CO[C@H]1O[C@H](COC(=O)Nc2ccc(Cl)cc2)[C@H](O)[C@H](O)[C@H]1O)[C@H](O)[C@H](O)CCCCCCCCCCCCCC [4ClPhC-α-GalCer, α-GalCer-6″-(4-chlorophenyl)carbamate] | significantly differ from α-GalCer |  |  | 49.3 ± 0.3 nM | significantly higher compared to NU-α-GalCer | significantly higher compared to α-GalCer |  | reduced binding affinity ([5]; 49 nM vs. 25 nM): 2 fold
5 | CCCCCCCCCCCCCCCCCCCCCCCCCC(=O)N[C@@H](CO[C@H]1O[C@H](COC(=O)Nc2cccc3ccccc23)[C@H](O)[C@H](O)[C@H]1O)[C@H](O)[C@H](O)CCCCCCCCCCCCCC [NC-α-GalCer, α-GalCer-6″-(1-naphthyl)carbamate] | significantly differ from α-GalCer |  |  | 37 nM and 37.1 nM |  |  |  | 
6 | CCCCCCCCCCCCCCCCCCCCCCCCCC(=O)N[C@@H](CO[C@H]1O[C@H](COC(=O)Nc2ccncc2)[C@H](O)[C@H](O)[C@H]1O)[C@H](O)[C@H](O)CCCCCCCCCCCCCC [PyrC-α-GalCer, α-GalCer-6″-(pyridin-4-yl)carbamate] | significantly differ from α-GalCer |  | significantly higher IL-12 levels than NU-α-GalCer | 25 ± 3 nM | significantly higher compared to NU-α-GalCer |  | superior in preventing tumor metastasis; also recorded: reduce the amount of noduli even significantly better | serum IFN-γ levels [7, 12]: significantly higher; serum IL-12 levels [7, 12]: significantly higher; serum IL-12 levels [7, 10]: even after 24 hours markedly higher than for NU-α-GalCer; also recorded: significantly higher compared to NU-α-GalCer; course of IFN-γ level over time ([7]; glycolipid pulsed BMDCs, in contrast to 4ClPhC-α-GalCer and NU-α-GalCer): increased up to 24 hours after injection; increase of IL-12 levels ([4]; PyrC-α-GalCer administration, mode and comparator not stated at place): 10 fold; IFN-γ production [9, 13]: slightly elevated; IL-4 production [9, 13]: less production; IL-12 production [9, 13]: slightly elevated; IL-13 production [9, 13]: less production; Th1-biased cytokine secretion ([9]; purified human iNKT cells, more IFN-γ and IL-12 and less IL-4 and IL-13 compared to α-GalCer): able to induce Th1-biased cytokine secretion; CD40 and OX40L expression ([6]; spleen DCs): induces early CD40 and OX40L upregulation
